From ChEMBL document CHEMBL1142128, “Hygromycin B inhibition of protein synthesis and ribosome biogenesis in Escherichia coli” (Antimicrob Agents Chemother, 2007)
≈ marks a conversion by molar mass, not a printed value.

How the values were obtained:
Escherichia coli [1] = assay: Inhibition of protein synthesis in Escherichia coli measured as incorporation of [35S]methionine; type: functional, organism-based
In short: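 E. coli in TSB at 37°C, with or without drug, received [35S]methionine (1 µCi/ml). Samples (0.4 ml) were taken every 5 min for 15 min, precipitated with 20% TCA, collected on glass-fibre filters, washed with 10% TCA, and scintillation-counted. IC50 derived from the concentration series; means of two.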

Escherichia coli [2] = assay: Inhibition of viable cells in Escherichia coli at 20 ug/ml; type: functional
In short: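 E. coli grown at 37°C in TSB with or without drug. Viable cells were counted as colonies after serial dilution. Results are given as percent decrease versus untreated control; means of two determinations.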

Escherichia coli [3] = assay: Antimicrobial activity against Escherichia coli; type: functional
In short: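 Broth dilution MIC; E. coli grown at 37°C in tryptic soy broth (TSB) with and without hygromycin B.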

Escherichia coli [4] = assay: Reduction of growth rate in Escherichia coli at 25 ug/ml; type: functional; parameters: scale not given: the % may be the effect or the level left
[5] = Inhibition of 30S ribosomal-subunit assembly in Escherichia coli
In short: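 E. coli in TSB at 37°C were labelled with [3H]uridine (1 µCi/ml, 1 µg/ml) for two doublings, with or without drug. Label was chased with uridine at 50 µg/ml final for 15 min. The 30S share of total gradient cpm was compared with control; IC50 derived; means of two.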

Escherichia coli [6] = assay: Effect on small RNA accumulation in Escherichia coli at 25 ug/ml; type: functional
In short: (§1)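 E. coli grown in TSB across a range of hygromycin B concentrations, plus an untreated control. Total RNA was extracted from 1 ml of cells. Samples (5 µl at 200 ng/µl) were run on an Agilent Bioanalyzer RNA 6000 chip under total-RNA conditions, and RNA species were read from fluorescence electropherograms.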

Escherichia coli [7] = assay: Effect on small RNA accumulation in Escherichia coli at 50 ug/ml; type: functional; in short: as §1
Escherichia coli [8] = assay: Effect on small RNA accumulation in Escherichia coli at 75 ug/ml; type: functional; in short: as §1
Escherichia coli [9] = assay: Effect on small RNA accumulation in Escherichia coli at 100 ug/ml; type: functional; in short: as §1
Escherichia coli [10] = assay: Effect on 16S rRNA accumulation in Escherichia coli at 25 ug/ml; type: functional; in short: as §1
Escherichia coli [11] = assay: Effect on 16S rRNA accumulation in Escherichia coli at 50 ug/ml; type: functional; in short: as §1
Escherichia coli [12] = assay: Effect on 16S rRNA accumulation in Escherichia coli at 75 ug/ml; type: functional; in short: as §1
Escherichia coli [13] = assay: Effect on 16S rRNA accumulation in Escherichia coli at 100 ug/ml; type: functional; in short: as §1
Escherichia coli [14] = assay: Increase in 16S precursor accumulation in Escherichia coli at 25 ug/ml; type: functional; in short: as §1
Escherichia coli [15] = assay: Increase in 16S precursor accumulation in Escherichia coli at 50 ug/ml; type: functional; in short: as §1
Escherichia coli [16] = assay: Increase in 16S precursor accumulation in Escherichia coli at 75 ug/ml; type: functional; in short: as §1
Escherichia coli [17] = assay: Increase in 16S precursor accumulation in Escherichia coli at 100 ug/ml; type: functional; in short: as §1
Escherichia coli [18] = assay: Decrease in 23S RNA accumulation in Escherichia coli at 25 ug/ml; type: functional; parameters: scale not given: the % may be the effect or the level left; in short: as §1
Escherichia coli [19] = assay: Decrease in 23S RNA accumulation in Escherichia coli at 50 ug/ml; type: functional; parameters: scale not given: the % may be the effect or the level left; in short: as §1
Escherichia coli [20] = assay: Decrease in 23S RNA accumulation in Escherichia coli at 75 ug/ml; type: functional; parameters: scale not given: the % may be the effect or the level left; in short: as §1
Escherichia coli [21] = assay: Decrease in 23S RNA accumulation in Escherichia coli at 100 ug/ml; type: functional; parameters: scale not given: the % may be the effect or the level left; in short: as §1

CN[C@H]1C[C@@H](N)[C@H](O)[C@@H](O[C@@H]2O[C@H](CO)[C@H](O)[C@H]3O[C@@]4(O[C@H]23)O[C@H]([C@H](N)CO)[C@H](O)[C@H](O)[C@H]4O)[C@@H]1O
IC50 (Escherichia coli [1]): 16 µg/mL (≈ 30.3 µM)
inhibition at 20 µg/mL (Escherichia coli [2]): 50%
MIC (Escherichia coli [3]): 150 µg/mL (≈ 284 µM)
Activity (Escherichia coli [4]): 50%
IC50 [5]: 65 µg/mL (≈ 123 µM)
Activity (Escherichia coli [6]): 59%
Activity (Escherichia coli [7]): 62.8%
Activity (Escherichia coli [8]): 64.5%
Activity (Escherichia coli [9]): 68.8%
Activity (Escherichia coli [10]): 10.4%
Activity (Escherichia coli [11]): 10.4%
Activity (Escherichia coli [12]): 7.3%
Activity (Escherichia coli [13]): 4.8%
Activity (Escherichia coli [14]): 0.5%
Activity (Escherichia coli [15]): 0.75%
Activity (Escherichia coli [16]): 1.1%
Activity (Escherichia coli [17]): 1.2%
Activity (Escherichia coli [18]): 13.5%
Activity (Escherichia coli [19]): 12.5%
Activity (Escherichia coli [20]): 12.7%
Activity (Escherichia coli [21]): 10%
